# Assay results of several laboratories.
# Each line is one published result; the experiments were not run side by side.
Structure (SMILES),cell line,test,setting,quantity,value
COc1cc([C@@H]2c3cc4c(cc3[C@H](O)[C@H]3COC(=O)[C@H]23)OCO4)cc(OC)c1OC,NCI-H1299,"cell growth or viability, MTT",72 h,EC50,0.003 µM
O=C1OC[C@H](Cc2cccc(O)c2)[C@H]1Cc1cccc(O)c1,SPCA1,"cell growth or viability, MTT",,IC50,42.2 µM
N.N.[Cl][Pt][Cl],SMMC-7721,"cell growth or viability, MTT",20 µM,inhibition,73.8%
N.N.[Cl][Pt][Cl],HL-60,"cell growth or viability, MTT",48 h,IC50,1.17 µM
COc1cc(O)c(C(=O)/C=C/c2ccc(O)cc2)c(OC)c1,SPCA1,"cell growth or viability, MTT",,IC50,25 µM
COc1ccc(CCNCc2c(N)nc(N)nc2C2CC2)cc1,Vero,"cell growth or viability, SRB",,IC50,71 µM
COC(=O)[C@@H](N)CCCNC(N)=N[N+](=O)[O-],RAW264.7,"NO release, inhibitor, Griess","250 µM, LPS-stimulated",inhibition,54%
Nc1nc(N)c(CNCCc2cccc(Cl)c2)c(C2CC2)n1,Vero,"cell growth or viability, SRB",,IC50,76 µM
CC(C)[C@H](NC(=O)[C@H](Cc1c[nH]c2ccccc12)NC(=O)[C@H](Cc1c[nH]cn1)NC(=O)[C@H](CCCNC(=N)N)NC(=O)[C@H](CCCNC(=N)N)NC(=O)[C@H](Cc1c[nH]c2ccccc12)NC(=O)[C@H](Cc1c[nH]c2ccccc12)NC(=O)[C@H](Cc1c[nH]cn1)NC(=O)[C@H](Cc1c[nH]c2ccccc12)NC(=O)[C@H](CCCNC(=N)N)NC(=O)[C@@H](N)CCCCN)C(=O)N[C@H](C(=O)N[C@@H](Cc1c[nH]c2ccccc12)C(N)=O)C(C)C,RAW264.7,"cell growth or viability, MTT",24 h,IC50,111 µM
O=C(CC(=O)C(F)(F)F)C(F)(F)F,HL-60,"cell growth or viability, resazurin","72 h, dark",IC50,> 100 µM
COc1cccc(CCNCc2c(N)nc(N)nc2C2CC2)c1,Vero,"cell growth or viability, SRB",,IC50,7.2 µM
C[C@H]1CN(c2ccncc2NC(=O)c2ccc(F)c(-c3c(F)cccc3F)n2)C[C@@H](N)[C@@H]1O,U-266,"cell growth or viability, thymidine uptake",,GI50,0.342 µM
COc1c(O)cc2oc3cc(O)c(CC=C(C)C)c(O)c3c(=O)c2c1CC=C(C)C,22Rv1,cell growth or viability,48 h,IC50,19.5 µM
COc1ccc(/C=C/C(=O)c2c(O)cc(OC)cc2OC)cc1,SPCA1,"cell growth or viability, MTT",,IC50,19.1 µM
